Experimental data from ChEMBL document CHEMBL3046303, “Nematotoxic phenolic compounds from Melia azedarach against Meloidogyne incognita” (J Agric Food Chem, 2012).
≈ marks a conversion by molar mass, not a printed value. Calls of active or inactive are those of the source. The rule behind the calls is not given here.

Test system: Meloidogyne incognita
Test: Nematotoxic activity against freshly hatched Meloidogyne incognita J2 (root-knot nematode) isolated from tomato roots assessed as induction of nematode paralysis measured 24 hr after immersion in compound test solutions
Type: functional, organism-based
Summary of the method: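 Freshly hatched (24 h) J2 extracted from tomato roots; 25 J2 per well in 96-well plates, kept in the dark at 28 °C. Motile or paralyzed J2 were scored under an inverted microscope at 40×. Paralysis was corrected for the water control (Schneider-Orelli). EC50 was fitted by log-logistic regression on the mean of five replicates; experiments were run twice.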

Structure (SMILES)	EC50 [µg/mL]
Oc1cc(O)c2c(c1)O[C@@H](c1ccc(O)c(O)c1)[C@@H](O)C2 [(+)-EPICATECHIN]	> 1000
O=C(O)c1ccccc1 [BENZOIC ACID]	501 (≈ 4.1 mM)
O=C(O)c1ccc2ccccc2c1 [BETA-NAPHTOIC ACID]	> 1000
O=C(O)/C=C/c1ccc(O)c(O)c1 [CAFFEIC ACID]	> 1000
Oc1cc(O)c2c(c1)OC(c1ccc(O)c(O)c1)C(O)C2 (stereo not given) [CATECHIN]	> 1000
O=C(/C=C/c1ccc(O)c(O)c1)O[C@@H]1C[C@](O)(C(=O)O)C[C@@H](O)[C@H]1O [CHLOROGENIC ACID]	> 1000
O=C(O)/C=C/c1ccc(O)cc1 [COUMARIC ACID]	840 (≈ 5.12 mM)
COc1cc(/C=C/C(=O)O)ccc1O [FERULATE]	> 1000
O=C(O)c1cc(O)c(O)c(O)c1 [GALLIC ACID]	> 1000
O=C(O)CC(O)C(=O)O (stereo not given) [MALIC ACID]	> 1000
O=C(O)c1cccnc1 [NIACIN]	1730 (≈ 14.1 mM)
O=C(O)c1ccc(O)cc1 [PARABEN]	871 (≈ 6.31 mM)
O=C(O)c1ccc(O)c(O)c1 [PROTOCATECHUIC ACID]	> 1000
C[C@@H]1O[C@@H](OC[C@H]2O[C@@H](Oc3c(-c4ccc(O)c(O)c4)oc4cc(O)cc(O)c4c3=O)[C@H](O)[C@@H](O)[C@@H]2O)[C@H](O)[C@H](O)[C@H]1O [RUTIN]	> 1000
O=C(O)c1ccccc1O [SALICYLIC ACID]	379 (≈ 2.74 mM)
COc1cc(C(=O)O)ccc1O [VANILLIC ACID]	> 1000

Test system: Meloidogyne incognita
Test: Nematotoxic activity against Meloidogyne incognita (root-knot nematode)
Type: functional, organism-based
Summary of the method: (§1)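 Freshly hatched J2 (24 h old), extracted from tomato roots, were exposed to test solutions at 25 J2 per well. Plates were kept in the dark at 28 °C with water and solvent-carrier controls. Nematodes were scored under an inverted microscope (40×) as motile or paralyzed. Paralysis was corrected for the water control by the Schneider-Orelli formula. EC50 came from log-logistic regression. Experiments were run twice.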

Structure (SMILES)	EC50 [µg/mL]	LC50 [µg/mL]
Cc1ccc(C=O)o1 [5-METHYLFURFURAL]	45.7 (≈ 0.415 mM)	–
O=Cc1ccc(CO)o1 [AES-103]	8.5 (≈ 0.0674 mM)	–
O=Cc1ccco1 [FURFURAL]	41.1 (≈ 0.428 mM)	–
CCCCCC(=O)O [HEXANOATE]	38.3 (≈ 0.33 mM)	–
CCCCCCCCCCCCCCCC(=O)O [PALMITIC ACID]	38.3 (≈ 0.149 mM)	–
O=C(O)c1ccccc1O [SALICYLIC ACID]	–	46 (≈ 0.333 mM)

Test system: Meloidogyne incognita
Test: Nematotoxic activity against freshly hatched Meloidogyne incognita J2 (root-knot nematode) isolated from tomato roots assessed as induction of microscopic damages in nematode body measured 24 hr after immersion in compound test solutions
Type: functional, organism-based

Structure (SMILES)	Activity
O=Cc1ccco1 [FURFURAL]	Active

Test system: Meloidogyne incognita
Test: Nematotoxic activity against freshly hatched Meloidogyne incognita J2 (root-knot nematode) isolated from tomato roots assessed as induction of nematode paralysis at 1000 ug/mL measured 24 hr after immersion in compound test solutions
Type: functional, organism-based
Summary of the method: as §1

Structure (SMILES)	Activity
O=C(O)/C=C/c1ccc(O)c(O)c1 [CAFFEIC ACID]	inactive
O=C(O)c1ccccc1O [SALICYLIC ACID]	Active
